AHR activator = AHR activators, primary screen, cell-based, luminescence, luciferase reporter, human. AHR-responsive luciferase reporter cells. activation, % at 5 µM. 320,000 compounds, 2.5% hits; in the data active = activation above about 47%;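 note: 0% = vehicle wells and 100% = reference agonist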
Target sequence (P35869 whole entry, looked up): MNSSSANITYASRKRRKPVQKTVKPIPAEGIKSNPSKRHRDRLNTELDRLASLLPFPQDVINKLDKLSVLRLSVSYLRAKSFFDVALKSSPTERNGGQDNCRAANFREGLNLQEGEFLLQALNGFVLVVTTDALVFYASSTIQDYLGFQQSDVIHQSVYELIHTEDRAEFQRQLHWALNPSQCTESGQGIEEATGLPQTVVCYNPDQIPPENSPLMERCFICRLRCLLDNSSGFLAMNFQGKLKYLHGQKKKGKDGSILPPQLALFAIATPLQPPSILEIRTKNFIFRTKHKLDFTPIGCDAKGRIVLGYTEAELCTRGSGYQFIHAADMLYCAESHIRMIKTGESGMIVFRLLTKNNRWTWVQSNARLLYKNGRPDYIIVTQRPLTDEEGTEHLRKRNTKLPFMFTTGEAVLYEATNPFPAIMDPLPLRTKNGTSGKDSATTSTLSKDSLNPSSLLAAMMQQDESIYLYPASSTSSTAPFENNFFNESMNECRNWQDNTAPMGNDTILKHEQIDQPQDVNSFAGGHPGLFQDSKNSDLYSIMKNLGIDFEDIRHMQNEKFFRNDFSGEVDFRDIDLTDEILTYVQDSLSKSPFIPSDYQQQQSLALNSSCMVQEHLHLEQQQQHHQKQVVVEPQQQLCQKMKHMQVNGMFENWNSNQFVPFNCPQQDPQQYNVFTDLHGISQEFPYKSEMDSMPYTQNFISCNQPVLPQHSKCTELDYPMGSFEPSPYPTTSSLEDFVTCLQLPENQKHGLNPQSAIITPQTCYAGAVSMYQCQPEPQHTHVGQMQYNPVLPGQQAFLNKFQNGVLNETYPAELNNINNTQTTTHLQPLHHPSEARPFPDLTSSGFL
FXN GAA850 act = FXN promoter activators, primary screen, cell-based, luciferase luminescence, HEK293 lucGAA850 | HEK293 lucGAA850 FXN promoter luciferase reporter, 24 h; percent of 10 µM SAHA response | activation, % at 6 µM | 360,000 compounds, 0.56% hits;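 active = activation above the average of all compounds screened plus 3 SD, cutoff fixed separately per campaign, cut at about 7.5% in these data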;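 note: 0% = DMSO wells and 100% = 10 µM SAHA wells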
ABCB6 inh MLPCN = ABCB6 transporter inhibitors, primary screen, K562-ABCB6 cells, flow cytometry, MLPCN library | ATP-binding cassette sub-family B member 6 (Homo sapiens), Q9NP58 | K562-ABCB6 porphyrin accumulation, 1 h; active compounds read low | fluorescence ratio to DMSO, % at 10 µM | 360,000 compounds, 0.19% hits;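 active = fluorescence ratio to DMSO below 75%, the collection mean minus 3 SD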;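 note: signal is porphyrin accumulated inside mitochondria; 100% equals median channel fluorescence of DMSO control wells; lower ratio means ABCB6 inhibition with less porphyrin fluorescence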
SR-BI DiI-HDL act = activators of SR-BI mediated DiI-HDL uptake, primary screen, ldlA[mSR-BI] CHO cells, DiI fluorescence; 3 h; 100 = double the neutral-control signal; activation, % at 12.5 µM; 320,000 compounds, 0.096% hits;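 active = mean replicate activation of at least 60% and every replicate at or above 60%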;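 note: 0% = median plate neutral-control signal and 100% = twice that signal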
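system = CHO ldlA[mSR-BI] cells, LDL receptor-null, SR-BI overexpressing | medium = Ham's F12 with 0.5% BSA, HEPES 25 mM, pH 7.4 | probe or stimulus = DiI-HDL 10 µg/mL | compound dosing = single-point compound dose | incubation = compound exposure 3 h, 37 °C | technique = DiI fluorescence, bottom read | read-out = cell-associated DiI fluorescence as measure of HDL uptake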
HIF activator = HIF pathway transcriptional activators, primary screen, cell-based, U2OS HRE-luciferase, luminescence; U2OS HRE-luciferase reporter; normalized: DMSO 0%, desferrioxamine 100%; activation, % at 7.5 µM (by protocol); 300,000 compounds, 0.32% hits; AID 1910, 2009;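 active = mean activation of at least 10% of the iron chelator positive control signal, with at least half of replicates also reaching 10%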
SR-BI HDL uptake = inhibitors of SR-BI mediated HDL lipid uptake, primary screen, ldlA[mSR-BI] cells, fluorescence, single point. Scavenger receptor class B member 1 (Mus musculus), Q61009. inhibition, % at 12.5 µM. AID 488896, 2010. 320,000 compounds, 0.96% hits. ldlA[mSR-BI] CHO cells, DiI-HDL uptake fluorescence, 3 h;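 active = mean replicate inhibition of at least 70% and a set share of replicates each scoring 70 or more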;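 note: 0% = median of neutral control wells and 100% = median of positive control wells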
GAA30 FXN cntr = GAA30 FXN promoter activators, confirmation, counter-screen for GAA850 frataxin promoter activator project, cell-based, luminescence, HEK293, lucGAA30, triplicate; shares compounds with FXN GAA850 act; HEK293 lucGAA30 FXN promoter luciferase, 24 h; DMSO = 0%, 5 µM ipriflavone = 100%; 1,900 compounds, 66% hits; activation, % at 6 µM;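 active = mean activation above the mean of solvent-only control wells plus 3 SD, cut at about 22% in these data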;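 note: counterscreen of GAA850 promoter hits where activity marks nonselective or luminescence artifacts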
FXN GAA850 conf = FXN GAA850 promoter activators in reporter cells, confirmation, cell-based, luminescence, HEK293 lucGAA850, triplicate; shares compounds with FXN GAA850 act; HEK293 lucGAA850 FXN promoter luciferase reporter, 24 h; 100% = activation by SAHA; activation, % at 6 µM; 1,900 compounds, 86% hits; AID 588351, 2011;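 active = mean activation above a set limit taken from the primary screen, cut at about 8% in these data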;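 note: 0% = DMSO wells and 100% = 10 µM SAHA wells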
* marks the source's active call; other numbers are inactive results; ? = inconclusive; . = no result shown. The list is not random: actives were taken first. Their share in the collection is about 3.9%.

SMILES	AHR activator	FXN GAA850 act	ABCB6 inh MLPCN	SR-BI DiI-HDL act	HIF activator	SR-BI HDL uptake	GAA30 FXN cntr	FXN GAA850 conf
N#CCSc1nc(N)c(C#N)c(C2CCCCC2)c1C#N	-2	11*	114	7	-1	-7	15	19*
O=C(O)c1csc(-n2nc(-c3ccccc3)cc2C(F)(F)F)n1	-1	1	101	8	0	-8	.	.
CC1(C)CC(=O)c2ccc(OCc3ccc([N+](=O)[O-])cc3)cc2O1	24	8.4*	94	-30	3	30	136*	50*
NNC(=O)c1cccc(COc2ccc3c(c2)CCC3)c1	-5	9.2*	93	-23	-4	23	125*	42*
Cc1nc2ccccn2c1P(=Nc1ccccc1)(N(C)C)N(C)C	4	0	103	47	.	-47	.	.
O=C(c1ccccc1-c1nc(-c2ccccc2)no1)N1CCOCC1	5	2	103	34	0	-34	.	.
C=CCn1c(SCC(=O)Nc2ccccc2OC)nc2c([nH]c3ccccc32)c1=O	34	13*	101	-8	0	8	18	12*
N#CCn1c2ccccc2c2nc3ccccc3nc21	47	9.3*	96	11	1	-11	52*	18*
Cc1cccc(N2CCN(C(=O)c3c(C)nn(Cc4ccccc4Cl)c3C)CC2)c1C	2	0	92	-52	-1	52	.	.
CC(C)C[C@H]1CNC(=S)N1CC1CCN(CCC2CCCC2)CC1	.	0	101	-10	.	10	.	.
COC(=O)c1ccccc1NC(=O)c1cnn2c(C)cc(C)nc12	7	4	104	-65	0	65	.	.
COc1ccc(-c2cc(C(=O)NC(C)C)no2)cc1	2	8.1*	94	1	1	-1	106*	32*
Cc1nc(SCC(=O)Nc2nc3ccccc3s2)c(C#N)c(C)c1C	-11	-16	80	0	-4	0	.	.
C(=N\Nc1ccccn1)/c1c[nH]c2ccccc12	48*	7.7*	95	-7	3	7	76*	36*
CC(=O)Nc1ccc(NC(=O)c2ccc(NC(=O)c3ccccc3)cc2)cc1	-3	0	98	-26	0	26	.	.
Fc1ccc2nc(Nc3nc4c(F)cc(F)cc4s3)sc2c1	31	2	91	24	4	-24	.	.
C/C(=N\NC(=O)C(c1ccccc1)c1ccccc1)c1ccccn1	-2	9.6*	97	16	0	-16	-119	-35
COc1ccc(-c2nnc(N)s2)cc1	28	4	87	0	.	0	.	.
Nc1nc(CSc2ccccc2)nc(N2CCCCC2)n1	42	7.9*	103	-12	1	12	98*	29*
CCCCn1cnc2c(SCc3ccccc3F)nc(N)nc21	.	8.3*	97	2	.	-2	57*	25*
Nc1c(C(=O)Nc2ccccc2)sc2nc(-c3ccco3)ccc12	19	-3	111	-56	2	56	.	.
O=[N+]([O-])c1cc(S(=O)(=O)C(F)(F)F)ccc1Sc1nc2ccccc2s1	0	13*	113	5	6	-5	-7	38*
O=C(Cc1ccc(-n2c(=O)c3ccccc3n(Cc3ccccc3Cl)c2=O)cc1)NCC1CCCO1 (centres undefined)	-1	2	99	.	0	.	.	.
Cc1ccc(NC(=O)Cn2cnc(C(=O)Nc3ccc(C)c(C)c3)n2)cc1C	.	2	109	-9	.	9	.	.
Cn1c(=N)n(CC(=O)c2ccccc2)c2ccccc21	40	0	93	.	-3	.	.	.
SMILES	AHR activator	FXN GAA850 act	ABCB6 inh MLPCN	SR-BI DiI-HDL act	HIF activator	SR-BI HDL uptake	GAA30 FXN cntr	FXN GAA850 conf
Cc1cccc2nc(CSc3nc4ccc([N+](=O)[O-])cc4[nH]3)c(Br)n12	35	14*	99	-9	0	9	37*	17*
CCOc1ccc(S(=O)(=O)Nc2cccc(C(=O)NCC(c3ccccc3)N(C)C)c2)cc1 (centres undefined)	0	-3	93	0	0	0	.	.
COc1ccc(-c2[nH]c(-c3ccc(Cl)cc3)nc2SCC(=O)Nc2nccs2)cc1	62*	19*	99	-83	0	83*	9	8.9*
CCN(C[C@H]1N[C@@](C)(C(=O)OC)[C@H]2C(=O)N(Cc3ccccc3)C(=O)[C@@H]12)C(=O)Nc1ccc(F)cc1	1	15*	104	-14	.	14	25*	6
CC[C@@]12C(=O)N(c3cccc(Br)c3)C(=O)N1[C@H](c1ccc(Br)cc1)[C@@H]1C(=O)N(C(C)(C)C)C(=O)[C@@H]12	3	11*	97	-4	1	4	45*	17*
CC1CCCCN1S(=O)(=O)c1ccc(N(C(=O)c2cnccn2)C(C(=O)NC2CCCCC2)c2cccs2)cc1 (centres undefined)	2	3	94	19	0	-19	.	.
CCc1sc(C(=O)Nc2ccc3c(c2)OCCO3)cc1Br	-2	8.0*	92	-71	3	?	111*	41*
CC1(C)CC(=O)c2c(O)cc(OCc3ccc(Br)cc3)cc2O1	12	9.4*	91	-42	3	42	99*	36*
Cc1ccccc1COn1nnc2ccc(S(=O)(=O)N3CCOCC3)cc21	-2	4	99	11	1	-11	.	.
COc1ccc(CN2CCC2(C)C(=O)NCCc2c[nH]c3ccccc23)c2ccccc12 (centres undefined)	.	2	96	.	.	.	.	.
CC(C)(C)C(=O)CN1CCN(C2c3ccccc3-c3ccccc32)CC1	0	2	98	-51	0	51	.	.
CN(C(=O)c1ccc(F)c(S(=O)(=O)N2CCOCC2)c1)C1CCCCC1	-1	1	97	-4	.	4	.	.
